What follows are compounds tested on Clostridium perfringens (assay: Antibacterial activity against Clostridium perfringens isolated from patient with diabetic foot infection assessed as percent resistant isolates after 44 to 48 hrs by agar dilution method).
Type: functional
Procedure, shortened: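 Agar dilution per CLSI M11-A7. Twofold drug dilutions made on the test day and added to molten agar. Replicator-applied inoculum of 10^5 CFU/spot. Drug-free control plates inoculated before and after each drug set. Incubation at 37°C for 44 to 48 h, anaerobic chamber. MIC taken as the lowest concentration giving no growth or a marked change in growth versus controls.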

Question: How did the Activity turn out when C[C@@H](O)[C@H]1C(=O)N2C(C(=O)O)=C(S[C@@H]3CN[C@H](CNS(N)(=O)=O)C3)[C@H](C)[C@H]12 [DORIPENEM] was run?
Answer: 0%

Question: With CCC[C@@H]1C[C@@H](C(=O)N[C@@H]([C@H]2O[C@H](SC)[C@H](O)[C@@H](O)[C@H]2O)[C@H](C)Cl)N(C)C1 [CLINDAMYCIN] as the compound, how does the Activity read?
Answer: 0%

Question: Which Activity does the source give for C[C@@H](O)[C@H]1C(=O)N2C(C(=O)O)=C(S[C@@H]3CN[C@H](C(=O)N(C)C)C3)[C@H](C)[C@H]12 [MEROPENEM] here?
Answer: 0%

Question: For C[C@@H](O)[C@H]1C(=O)N2C(C(=O)O)=C(S[C@@H]3CN[C@H](C(=O)Nc4cccc(C(=O)O)c4)C3)[C@H](C)[C@H]12 [ERTAPENEM], which Activity is on record?
Answer: 0%

Question: Which Activity does the source give for Cc1ncc([N+](=O)[O-])n1CCO [METRONIDAZOLE] here?
Answer: 0%

Question: C[C@@H](O)[C@H]1C(=O)N2C(C(=O)O)=C(SCCNC=N)C[C@H]12 [IMIPENEM ANHYDROUS] was tested. Which Activity did it give?
Answer: 0%
